Assay results from PubChem BioAssay AID623977 (Vanderbilt High Throughput Screening Facility, 2012).

Molecular target: G protein-activated inward rectifier potassium channel 2 (Homo sapiens) + G protein-activated inward rectifier potassium channel 1 (Homo sapiens) (UniProt P48051+P48549)
Assay: GIRK1/2 channel activators by patch clamp, confirmation, orthogonal assay for GIRK activator project, HEK-293 hGIRK1/2, whole-cell voltage clamp, Ba2+-sensitive current (AID 623977)
Details: HEK-293 hGIRK1/2, whole-cell patch clamp current
How it was run: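 Assay system: HEK-293 cells stably expressing human GIRK1/2 channels; Buffer or medium: 20 mM K+ bath, pH 7.4, KCl pipette solution; Dosing: test compound diluted in 20 mM K+ bath solution; Timing: recordings 24–72 h post-plating; Signal: whole-cell patch clamp, -70 mV.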

Chain of G protein-activated inward rectifier potassium channel 2 (Homo sapiens) + G protein-activated inward rectifier potassium channel 1 (Homo sapiens) (P48051 whole entry, looked up): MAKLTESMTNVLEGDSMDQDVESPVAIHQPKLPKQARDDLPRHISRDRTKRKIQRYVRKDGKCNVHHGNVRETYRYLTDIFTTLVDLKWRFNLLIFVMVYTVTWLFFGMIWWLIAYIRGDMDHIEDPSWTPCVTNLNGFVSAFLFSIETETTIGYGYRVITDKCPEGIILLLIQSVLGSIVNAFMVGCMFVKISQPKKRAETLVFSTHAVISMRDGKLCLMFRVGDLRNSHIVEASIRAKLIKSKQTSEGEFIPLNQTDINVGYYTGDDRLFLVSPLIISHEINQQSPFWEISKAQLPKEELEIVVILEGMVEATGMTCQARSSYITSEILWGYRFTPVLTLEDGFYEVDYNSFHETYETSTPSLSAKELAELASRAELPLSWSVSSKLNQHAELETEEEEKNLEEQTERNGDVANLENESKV
Chain of G protein-activated inward rectifier potassium channel 2 (Homo sapiens) + G protein-activated inward rectifier potassium channel 1 (Homo sapiens) (P48549 whole entry, looked up): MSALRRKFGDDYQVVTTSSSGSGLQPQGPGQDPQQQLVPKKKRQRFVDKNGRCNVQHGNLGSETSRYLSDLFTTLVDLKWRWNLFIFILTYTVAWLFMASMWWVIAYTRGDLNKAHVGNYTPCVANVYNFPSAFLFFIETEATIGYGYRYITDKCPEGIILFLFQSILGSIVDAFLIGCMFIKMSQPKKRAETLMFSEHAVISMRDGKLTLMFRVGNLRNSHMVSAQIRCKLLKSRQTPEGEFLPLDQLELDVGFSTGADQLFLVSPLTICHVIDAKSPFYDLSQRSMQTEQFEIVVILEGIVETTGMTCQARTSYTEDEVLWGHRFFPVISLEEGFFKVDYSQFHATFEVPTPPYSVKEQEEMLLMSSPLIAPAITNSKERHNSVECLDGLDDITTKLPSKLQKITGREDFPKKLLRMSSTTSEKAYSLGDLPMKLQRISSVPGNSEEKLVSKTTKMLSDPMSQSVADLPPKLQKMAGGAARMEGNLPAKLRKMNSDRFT

**Q.** `Cc1cc(NC(=O)Nc2ccc(F)c(F)c2)n(-c2ccccc2)n1` was tested. Which EC50 did it give?
**A.** 54.1 nM
